Results as given in ChEMBL document CHEMBL4765269, “Design, synthesis and evaluation of phenylthiazole and phenylthiophene pyrimidindiamine derivatives targeting the bacterial membrane” (Eur J Med Chem, 2020).
≈ marks a conversion by molar mass, not a printed value. Calls of active or inactive are those of the source. The rule behind the calls is not given here. Where a SMILES comes first, the peptide text is derived from it. Bridges are numbered along the chain shown (N, C = ends). [ ]: non-standard residue; d: D form. The star is where a group is joined. X1 = CC[C@H](C)CCCCC(=O)*; Dab = NCC[C@H](N)C(=O)O

Legend:
Escherichia coli [1] = assay: Antibacterial activity against Escherichia coli ATCC 25922 assessed as inhibition of growth measured after 24 hrs by CLSI based broth microdilution method; format: functional
Staphylococcus aureus [2] = assay: Antibacterial activity against Staphylococcus aureus ATCC 29213 assessed as inhibition of growth measured after 24 hrs by CLSI based broth microdilution method; format: functional
Cell membrane [3] = assay: Induction of cell membrane damage in Escherichia coli ATCC 25922 assessed as fluorescence emission at MIC after 1 hr by propidium iodide staining based transmission electron microscopy (reference value: 4.34%); format: functional, subcellular; conditions: in the assay text read “flow cytometry” for “transmission electron microscopy”
In short: (§1)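 Log-phase bacteria diluted in PBS to about 10^9 CFU/mL and exposed to 1× MIC compound at 37 °C for 1 h. Cells were washed and stained with 60 µM propidium iodide in the dark for 15 min, then read at once by flow cytometry. The percentage of PI-stained cells was reported against an untreated control.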

[4] = Toxicity in rabbit red blood cells assessed as hemolysis at 3 to 22.5 ug/ml incubated for 1 hr relative to control; format: cell-based, Oryctolagus cuniculus, Erythrocyte; conditions: at 3 to 22.5 µg/mL, dose 3-22.5 µg/ml, read-out: Activity
In short: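 Washed rabbit erythrocytes at 2% in PBS were mixed with compound at final 3 to 22.5 µg/mL for 1 h at room temperature. After centrifugation at 1500 rpm for 10 min, supernatant absorbance was read at 450 nm. Hemolysis % = (A − A_PBS)/(A_Triton − A_PBS) × 100, with 0.5% Triton X-100 as the positive control. Run in triplicate.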

Escherichia coli [5] = assay: Antibacterial activity against Escherichia coli ATCC 25922 assessed as bacterial growth inhibition at 0.5 times of MIC concentration measured at logarithmic phase 6 th hr of bacterial cycle; format: functional, organism-based; conditions: time 24.0 hrs
In short: (§2)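 Bacteria grown in Mueller Hinton broth with compound at several MIC multiples, shaken at 220 rpm and 37 °C for 24 h. Growth was recorded every 2 h over the 24 h. The solvent control was 1% DMSO under the same conditions.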

Staphylococcus aureus [6] = assay: Antibacterial activity against Staphylococcus aureus ATCC 29213 assessed as bacterial growth inhibition at 0.5 times of MIC concentration measured at logarithmic phase 6 th hr of bacterial cycle; format: functional, organism-based; conditions: time 24.0 hrs; in short: as §2
Escherichia coli [7] = assay: Induction of morphological changes in Escherichia coli ATCC 25922 assessed as deformed, pitted and shriveled surface at MIC incubated for 12 hrs by scanning electron microscopy; format: functional, organism-based
In short: (§3)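 Cells treated with 1× MIC compound or PBS, then washed three times in PBS. Pellets were fixed in 2.5% glutaraldehyde for 2 h, dehydrated through an ethanol series, critical-point dried and gold-coated. Imaging was by SEM at 3 kV.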

Staphylococcus aureus [8] = assay: Induction of morphological changes in Staphylococcus aureus ATCC 29213 assessed as deformed, pitted and shriveled surface at MIC incubated for 12 hrs by scanning electron microscopy; format: functional, organism-based; in short: as §3
Escherichia coli [9] = assay: Induction of morphological changes in Escherichia coli ATCC 25922 assessed as damaged cells at MIC incubated for 12 hrs by Transmission electron microscopy; format: functional, organism-based
In short: (§4)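 Cells treated with 1× MIC compound or PBS, then washed three times in PBS. Pellets were fixed in 2.5% glutaraldehyde and then 1% osmium tetroxide, 2 h each, and examined by TEM.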

Staphylococcus aureus [10] = assay: Induction of morphological changes in Staphylococcus aureus ATCC 29213 assessed as damaged cells at MIC incubated for 12 hrs by Transmission electron microscopy; format: functional, organism-based; in short: as §4
Cell membrane [11] = assay: Induction of membrane disruption in Escherichia coli ATCC 25922 at 1 to 4 x MIC measured within 20 min by Ethidium bromide based fluorescence assay; format: functional, subcellular
In short: (§5)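 Log-phase cells washed and resuspended in PBS at about 10^8 CFU/mL. Ethidium bromide ([…], stated as final) and compound at various concentrations were added. Fluorescence (ex 540, em 590 nm) was read every 20 min for 80 min against a solvent control.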

Cell membrane [12] = assay: Induction of membrane disruption in Staphylococcus aureus ATCC 29213 at 1 to 4 x MIC measured within 20 min by Ethidium bromide based fluorescence assay; format: functional, subcellular; in short: as §5
Cell membrane [13] = assay: Induction of cell membrane damage in Staphylococcus aureus ATCC 29213 assessed as fluorescence emission at MIC after 1 hr by propidium iodide staining based transmission electron microscopy (Rvb= 1.53%); format: functional, subcellular; conditions: in the assay text read “flow cytometry” for “transmission electron microscopy”; in short: as §1
Cell membrane [14] = assay: Induction of membrane depolarization in Escherichia coli ATCC 25922 assessed as increased the fluorescence intensity at 1 to 2 times of MIC incubated for 80 min by [DiSC3(5)] probe based fluorescence assay; format: functional, subcellular
In short: (§6)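 Log-phase cells at 10^7 CFU/mL in PBS with 0.4 µM DiSC3(5) and 0.1 M KCl, kept in the dark. […] Fluorescence (ex 622, em 670 nm) was recorded continuously for 80 min.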

Cell membrane [15] = assay: Induction of membrane depolarization in Staphylococcus aureus ATCC 29213 assessed as increased the fluorescence intensity at 1 to 2 times of MIC incubated for 80 min by [DiSC3(5)] probe based fluorescence assay; format: functional, subcellular; in short: as §6
Staphylococcus aureus [16] = assay: Antibacterial activity against Staphylococcus aureus ATCC 29213 infected in mouse C57BL/6 bacterimia model assessed as reduction in number of viable pathogens in peritoneal cavity at 12 mg/kg, ip treated 1 hr after infection measured after 24 hrs; format: functional, organism-based
In short: (§7)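 Male C57BL/6 mice (20 ± 2 g, 7 per group) got an ip injection of 200 µL mid-log S. aureus in sterile saline (about 10^9 CFU per 20 g). Compound was given ip 1 h later. Controls were 0.9% saline and polymyxin B 12 mg/kg. After 24 h, peritoneal lavage (2 mL PBS) was serially diluted 10-fold onto TSA and incubated 18-24 h at 37 °C. CFU were counted.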

Staphylococcus aureus [17] = assay: Antibacterial activity against Staphylococcus aureus ATCC 29213 infected in mouse C57BL/6 bacterimia model assessed as reduction in number of viable pathogens in peritoneal cavity at 24 mg/kg, ip treated 1 hr after infection measured after 24 hrs; format: functional, organism-based; in short: as §7
Escherichia coli [18] = assay: Antibacterial activity against Escherichia coli ATCC 25922 assessed as bacterial growth inhibition at 1 to 2 times of MIC concentration measured at logarithmic phase 6 th hr of bacterial cycle; format: functional; conditions: time 6 hrs; in short: as §2
Staphylococcus aureus [19] = assay: Antibacterial activity against Staphylococcus aureus ATCC 29213 assessed as bacterial growth inhibition at 1 to 2 times of MIC concentration measured at logarithmic phase 6 th hr of bacterial cycle; format: functional; conditions: time 6 hrs; in short: as §2

SMILES	MIC (Escherichia coli [1])	MIC (Staphylococcus aureus [2])	also measured
CC(C)CNc1nccc(NCc2csc(-c3ccccc3)n2)n1	> 32 µg/mL	> 32 µg/mL	
CC(C)CNc1nccc(NCc2ccc(-c3ccc(F)cc3)s2)n1	> 32 µg/mL	8 µg/mL (≈ 22.4 µM)	
CCCCN(CCCC)c1nccc(NCc2ccc(-c3ccccc3)s2)n1	> 32 µg/mL	> 32 µg/mL	
Clc1nccc(NCc2csc(-c3ccccc3)n2)n1	> 32 µg/mL	> 32 µg/mL	
CN[C@H](CC(C)C)C(=O)N[C@H]1C(=O)N[C@@H](CC(N)=O)C(=O)N[C@H]2C(=O)N[C@H]3C(=O)N[C@H](C(=O)N[C@H](C(=O)O)c4cc(O)cc(O)c4-c4cc3ccc4O)[C@H](O)c3ccc(c(Cl)c3)Oc3cc2cc(c3O[C@@H]2O[C@H](CO)[C@@H](O)[C@H](O)[C@H]2O[C@H]2C[C@](C)(N)[C@H](O)[C@H](C)O2)Oc2ccc(cc2Cl)[C@H]1O [VANCOMYCIN]	1 µg/mL (≈ 0.69 µM)		
c1ccc(-c2ccc(CNc3ccnc(N4CCNCC4)n3)s2)cc1	> 32 µg/mL	> 32 µg/mL	
CCCCNc1nccc(NCc2ccc(-c3ccccc3)s2)n1	> 32 µg/mL	4 µg/mL (≈ 11.8 µM)	
c1ccc(-c2ccc(CNc3ccnc(N4CCOCC4)n3)s2)cc1	> 32 µg/mL	> 32 µg/mL	
O=C(N[C@H](CO)[C@H](O)c1ccc([N+](=O)[O-])cc1)C(Cl)Cl [CHLORAMPHENICOL]	8 µg/mL (≈ 24.8 µM)	8 µg/mL (≈ 24.8 µM)	
CC(C)CN(CC(C)C)c1nccc(NCc2ccc(-c3ccccc3)s2)n1	> 32 µg/mL	> 32 µg/mL	
CC(C)Nc1nccc(NCc2ccc(-c3ccccc3)s2)n1	> 32 µg/mL	> 32 µg/mL	

Second part, led by results:

MIC (Escherichia coli [1])	MIC (Staphylococcus aureus [2])	SMILES	also measured
32 µg/mL (≈ 26.6 µM)	512 µg/mL (≈ 425 µM)	CC[C@H](C)CCCCC(=O)N[C@@H](CCN)C(=O)N[C@H](C(=O)N[C@@H](CCN)C(=O)N[C@H]1CCNC(=O)[C@H]([C@@H](C)O)NC(=O)[C@H](CCN)NC(=O)[C@H](CCN)NC(=O)[C@H](CC(C)C)NC(=O)[C@@H](Cc2ccccc2)NC(=O)[C@H](CCN)NC1=O)[C@@H](C)O (X1-[Dab]T[Dab][Dab][Dab][dF]L[Dab][Dab]T; lactam 4-C)	
8 µg/mL (≈ 21.8 µM)	> 32 µg/mL	CCCN(CCC)c1nccc(NCc2ccc(-c3ccccc3)s2)n1	
8 µg/mL (≈ 24.7 µM)	16 µg/mL (≈ 49.3 µM)	CCCNc1nccc(NCc2ccc(-c3ccccc3)s2)n1	
4 µg/mL (≈ 10.9 µM)	4 µg/mL (≈ 10.9 µM)	COc1ccc(-c2ccc(CNc3ccnc(NCC(C)C)n3)s2)cc1	
8 µg/mL (≈ 18 µM)	8 µg/mL (≈ 18 µM)	CC(C)CNc1nccc(NCc2ccc(-c3ccc(OCc4ccccc4)cc3)s2)n1	
8 µg/mL (≈ 21.5 µM)	8 µg/mL (≈ 21.5 µM)	CC(C)CNc1nccc(NCc2ccc(-c3ccc(Cl)cc3)s2)n1	
2 µg/mL (≈ 4.79 µM)	3 µg/mL (≈ 7.19 µM)	CC(C)CNc1nccc(NCc2ccc(-c3cccc(Br)c3)s2)n1	Activity (Cell membrane [3]): 77.2%; hemolysis at 1 h [4]: < 20%; Activity (Escherichia coli [5]): Active; Activity (Staphylococcus aureus [6]): Active; Activity (Escherichia coli [7]): Active; Activity (Staphylococcus aureus [8]): Active; Activity (Escherichia coli [9]): Active; Activity (Staphylococcus aureus [10]): Active; Activity (Cell membrane [11]): Active; Activity (Cell membrane [12]): Active; Activity (Cell membrane [13]): 58.5%; Activity (Cell membrane [14]): Active; Activity (Cell membrane [15]): Active; Activity (Staphylococcus aureus [16]): Active; Activity (Staphylococcus aureus [17]): Active; inhibition (INH) (Escherichia coli [18]): 100%; inhibition (INH) (Staphylococcus aureus [19]): 100%
4 µg/mL (≈ 9.58 µM)	8 µg/mL (≈ 19.2 µM)	CC(C)CNc1nccc(NCc2ccc(-c3ccccc3Br)s2)n1	
8 µg/mL (≈ 23.6 µM)	8 µg/mL (≈ 23.6 µM)	CC(C)CNc1nccc(NCc2ccc(-c3ccccc3)s2)n1	
8 µg/mL (≈ 23.8 µM)	8 µg/mL (≈ 23.8 µM)	c1ccc(-c2ccc(CNc3ccnc(N4CCCC4)n3)s2)cc1	
2 µg/mL (≈ 4.79 µM)	4 µg/mL (≈ 9.58 µM)	CC(C)CNc1nccc(NCc2ccc(-c3ccc(Br)cc3)s2)n1	
16 µg/mL (≈ 51.5 µM)	> 32 µg/mL	CCNc1nccc(NCc2ccc(-c3ccccc3)s2)n1	
2 µg/mL (≈ 5.07 µM)	8 µg/mL (≈ 20.3 µM)	CC(C)CNc1nccc(NCc2ccc(-c3ccc(C(C)(C)C)cc3)s2)n1	
